Measurements taken from ChEMBL document CHEMBL3259614, “Design, synthesis, and structure-activity relationship studies of novel fused heterocycles-linked triazoles with good activity and water solubility” (J Med Chem, 2014).
≈ marks a conversion by molar mass, not a printed value.

What was measured:
Assay type in all cases: functional
[1] = system: Candida albicans; assay: Antimicrobial activity against Candida albicans SC5314 after 24 hrs by serial dilution method; details: SC5314, 24 h
Procedure, shortened: (§1)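 Broth serial dilution MIC in 96-well plates following NCCLS/CLSI methods. Compounds were dissolved in DMSO and serially diluted in growth medium, with incubation at 35 °C. […] C. parapsilosis 22019 served as the quality-control strain in each assay.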

[2] = system: Cryptococcus neoformans; assay: Antimicrobial activity against Cryptococcus neoformans 32609 after 72 hrs by serial dilution method; details: Cryptococcus neoformans, 32609, 72 h; procedure, shortened: as §1
[3] = system: Aspergillus fumigatus; assay: Antimicrobial activity against Aspergillus fumigatus 7544 after 48 hrs by serial dilution method; details: Aspergillus fumigatus, 7544, 48 h; procedure, shortened: as §1
[4] = system: Candida parapsilosis; assay: Antimicrobial activity against Candida parapsilosis 22019 after 24 hrs by serial dilution method; details: Lodderomyces parapsilosis, 22019, 24 h; procedure, shortened: as §1
[5] = system: Candida albicans; assay: Antimicrobial activity against Candida albicans Y0109 after 24 hrs by serial dilution method; details: Y0109, 24 h; procedure, shortened: as §1
[6] = system: Nakaseomyces glabratus; assay: Antimicrobial activity against Candida glabrata 537 after 24 hrs by serial dilution method; details: Nakaseomyces glabratus, 537, 24 h; procedure, shortened: as §1

Compound	MIC [1]	MIC [2]	MIC [3]	MIC [4]	MIC [5]	MIC [6]
C[C@@H](N1CCn2nncc2C1)[C@](O)(Cn1cncn1)c1ccc(F)cc1F	0.0625 µg/mL (≈ 0.166 µM)	0.25 µg/mL (≈ 0.666 µM)	16 µg/mL (≈ 42.6 µM)	0.25 µg/mL (≈ 0.666 µM)	0.125 µg/mL (≈ 0.333 µM)	0.5 µg/mL (≈ 1.33 µM)
C[C@@H](N1CCn2nnc(Cl)c2C1)[C@](O)(Cn1cncn1)c1ccc(F)cc1F	≤ 0.0312 µg/mL	≤ 0.0625 µg/mL	8 µg/mL (≈ 19.5 µM)	0.125 µg/mL (≈ 0.305 µM)	0.0625 µg/mL (≈ 0.153 µM)	0.25 µg/mL (≈ 0.61 µM)
Cc1nnn2c1CN([C@H](C)[C@](O)(Cn1cncn1)c1ccc(F)cc1F)CC2	0.25 µg/mL (≈ 0.642 µM)	4 µg/mL (≈ 10.3 µM)	16 µg/mL (≈ 41.1 µM)	0.5 µg/mL (≈ 1.28 µM)	0.5 µg/mL (≈ 1.28 µM)	0.5 µg/mL (≈ 1.28 µM)
C[C@@H](N1CCn2nnc(C(=O)N(C)C)c2C1)[C@](O)(Cn1cncn1)c1ccc(F)cc1F	0.5 µg/mL (≈ 1.12 µM)	16 µg/mL (≈ 35.8 µM)	> 16 µg/mL	1 µg/mL (≈ 2.24 µM)	1 µg/mL (≈ 2.24 µM)	8 µg/mL (≈ 17.9 µM)
C[C@@H](N1CCn2nnc(-c3ccccc3)c2C1)[C@](O)(Cn1cncn1)c1ccc(F)cc1F	1 µg/mL (≈ 2.21 µM)	8 µg/mL (≈ 17.7 µM)	> 16 µg/mL	4 µg/mL (≈ 8.86 µM)	2 µg/mL (≈ 4.43 µM)	8 µg/mL (≈ 17.7 µM)
C[C@@H](N1CCn2nnc(-c3cccnc3)c2C1)[C@](O)(Cn1cncn1)c1ccc(F)cc1F	2 µg/mL (≈ 4.42 µM)	4 µg/mL (≈ 8.84 µM)	8 µg/mL (≈ 17.7 µM)	8 µg/mL (≈ 17.7 µM)	4 µg/mL (≈ 8.84 µM)	8 µg/mL (≈ 17.7 µM)
C[C@@H](N1CCn2nnc(-c3ccncc3)c2C1)[C@](O)(Cn1cncn1)c1ccc(F)cc1F	1 µg/mL (≈ 2.21 µM)	16 µg/mL (≈ 35.4 µM)	> 16 µg/mL	4 µg/mL (≈ 8.84 µM)	4 µg/mL (≈ 8.84 µM)	8 µg/mL (≈ 17.7 µM)
C[C@@H](N1CCn2nnc(-c3cncnc3)c2C1)[C@](O)(Cn1cncn1)c1ccc(F)cc1F	1 µg/mL (≈ 2.21 µM)	8 µg/mL (≈ 17.6 µM)	> 16 µg/mL	8 µg/mL (≈ 17.6 µM)	2 µg/mL (≈ 4.41 µM)	8 µg/mL (≈ 17.6 µM)
C[C@@H](N1CCn2nnc(-c3ccc(C#N)nc3)c2C1)[C@](O)(Cn1cncn1)c1ccc(F)cc1F	2 µg/mL (≈ 4.19 µM)	16 µg/mL (≈ 33.5 µM)	> 16 µg/mL	4 µg/mL (≈ 8.38 µM)	4 µg/mL (≈ 8.38 µM)	4 µg/mL (≈ 8.38 µM)
C[C@@H](N1CCn2cc(C(F)(F)F)nc2C1)[C@](O)(Cn1cncn1)c1ccc(F)cc1F	0.25 µg/mL (≈ 0.565 µM)	1 µg/mL (≈ 2.26 µM)	> 64 µg/mL	0.25 µg/mL (≈ 0.565 µM)	0.25 µg/mL (≈ 0.565 µM)	0.25 µg/mL (≈ 0.565 µM)
CCOC(=O)c1cn2c(n1)CN([C@H](C)[C@](O)(Cn1cncn1)c1ccc(F)cc1F)CC2	0.5 µg/mL (≈ 1.12 µM)	2 µg/mL (≈ 4.48 µM)	> 64 µg/mL	0.5 µg/mL (≈ 1.12 µM)	0.5 µg/mL (≈ 1.12 µM)	1 µg/mL (≈ 2.24 µM)
C[C@@H](N1CCn2cc(C(C)(C)C)nc2C1)[C@](O)(Cn1cncn1)c1ccc(F)cc1F	0.25 µg/mL (≈ 0.581 µM)	0.25 µg/mL (≈ 0.581 µM)	> 64 µg/mL	0.25 µg/mL (≈ 0.581 µM)	0.125 µg/mL (≈ 0.29 µM)	0.25 µg/mL (≈ 0.581 µM)
COc1ccc(-c2cn3c(n2)CN([C@H](C)[C@](O)(Cn2cncn2)c2ccc(F)cc2F)CC3)cc1	0.0625 µg/mL (≈ 0.13 µM)	0.125 µg/mL (≈ 0.26 µM)	32 µg/mL (≈ 66.6 µM)	0.125 µg/mL (≈ 0.26 µM)	0.0625 µg/mL (≈ 0.13 µM)	0.125 µg/mL (≈ 0.26 µM)
C[C@@H](N1CCn2cc(-c3ccc(F)cc3)nc2C1)[C@](O)(Cn1cncn1)c1ccc(F)cc1F	0.125 µg/mL (≈ 0.267 µM)	0.125 µg/mL (≈ 0.267 µM)	32 µg/mL (≈ 68.3 µM)	0.125 µg/mL (≈ 0.267 µM)	0.125 µg/mL (≈ 0.267 µM)	0.125 µg/mL (≈ 0.267 µM)
C[C@@H](N1CCn2cc(-c3ccc(C(F)(F)F)cc3)nc2C1)[C@](O)(Cn1cncn1)c1ccc(F)cc1F	0.125 µg/mL (≈ 0.241 µM)	0.125 µg/mL (≈ 0.241 µM)	32 µg/mL (≈ 61.7 µM)	0.25 µg/mL (≈ 0.482 µM)	0.25 µg/mL (≈ 0.482 µM)	0.25 µg/mL (≈ 0.482 µM)
C[C@@H](N1CCn2cc(-c3ccc(F)cc3F)nc2C1)[C@](O)(Cn1cncn1)c1ccc(F)cc1F	0.125 µg/mL (≈ 0.257 µM)	0.125 µg/mL (≈ 0.257 µM)	32 µg/mL (≈ 65.8 µM)	0.125 µg/mL (≈ 0.257 µM)	0.125 µg/mL (≈ 0.257 µM)	0.125 µg/mL (≈ 0.257 µM)
Cc1ccc(-c2cn3c(n2)CN([C@H](C)[C@](O)(Cn2cncn2)c2ccc(F)cc2F)CC3)cc1	0.0625 µg/mL (≈ 0.135 µM)	0.125 µg/mL (≈ 0.269 µM)	32 µg/mL (≈ 68.9 µM)	0.125 µg/mL (≈ 0.269 µM)	0.0625 µg/mL (≈ 0.135 µM)	0.125 µg/mL (≈ 0.269 µM)
COc1cccc(-c2cn3c(n2)CN([C@H](C)[C@](O)(Cn2cncn2)c2ccc(F)cc2F)CC3)c1	0.0625 µg/mL (≈ 0.13 µM)	0.0625 µg/mL (≈ 0.13 µM)	32 µg/mL (≈ 66.6 µM)	0.125 µg/mL (≈ 0.26 µM)	0.0625 µg/mL (≈ 0.13 µM)	0.125 µg/mL (≈ 0.26 µM)
C[C@@H](N1CCn2cc(-c3cccc(F)c3)nc2C1)[C@](O)(Cn1cncn1)c1ccc(F)cc1F	0.125 µg/mL (≈ 0.267 µM)	0.25 µg/mL (≈ 0.534 µM)	64 µg/mL (≈ 137 µM)	0.125 µg/mL (≈ 0.267 µM)	0.25 µg/mL (≈ 0.534 µM)	0.25 µg/mL (≈ 0.534 µM)
C[C@@H](N1CCn2cc(-c3cccc(C(F)(F)F)c3)nc2C1)[C@](O)(Cn1cncn1)c1ccc(F)cc1F	0.125 µg/mL (≈ 0.241 µM)	0.25 µg/mL (≈ 0.482 µM)	64 µg/mL (≈ 123 µM)	0.125 µg/mL (≈ 0.241 µM)	0.5 µg/mL (≈ 0.964 µM)	0.25 µg/mL (≈ 0.482 µM)
